Test results from ChEMBL document CHEMBL4428108, “Carbohydrate-based peptidomimetics targeting neuropilin-1: Synthesis, molecular docking study and in vitro biological activities” (Bioorg Med Chem, 2016).
The source made the active and inactive calls. No cut-off for these calls is given here. Peptide text beside a SMILES is read from it.

Tests used:
[1] = target: T1, Neuropilin-1 (Homo sapiens, UniProt O14786); assay: Inhibition of biotinylated VEGF-A165 binding to recombinant NRP1 (unknown origin) at 100 uM measured after 2 hrs by competition binding assay relative to VEGF-A165
T1 sequence (O14786 whole entry): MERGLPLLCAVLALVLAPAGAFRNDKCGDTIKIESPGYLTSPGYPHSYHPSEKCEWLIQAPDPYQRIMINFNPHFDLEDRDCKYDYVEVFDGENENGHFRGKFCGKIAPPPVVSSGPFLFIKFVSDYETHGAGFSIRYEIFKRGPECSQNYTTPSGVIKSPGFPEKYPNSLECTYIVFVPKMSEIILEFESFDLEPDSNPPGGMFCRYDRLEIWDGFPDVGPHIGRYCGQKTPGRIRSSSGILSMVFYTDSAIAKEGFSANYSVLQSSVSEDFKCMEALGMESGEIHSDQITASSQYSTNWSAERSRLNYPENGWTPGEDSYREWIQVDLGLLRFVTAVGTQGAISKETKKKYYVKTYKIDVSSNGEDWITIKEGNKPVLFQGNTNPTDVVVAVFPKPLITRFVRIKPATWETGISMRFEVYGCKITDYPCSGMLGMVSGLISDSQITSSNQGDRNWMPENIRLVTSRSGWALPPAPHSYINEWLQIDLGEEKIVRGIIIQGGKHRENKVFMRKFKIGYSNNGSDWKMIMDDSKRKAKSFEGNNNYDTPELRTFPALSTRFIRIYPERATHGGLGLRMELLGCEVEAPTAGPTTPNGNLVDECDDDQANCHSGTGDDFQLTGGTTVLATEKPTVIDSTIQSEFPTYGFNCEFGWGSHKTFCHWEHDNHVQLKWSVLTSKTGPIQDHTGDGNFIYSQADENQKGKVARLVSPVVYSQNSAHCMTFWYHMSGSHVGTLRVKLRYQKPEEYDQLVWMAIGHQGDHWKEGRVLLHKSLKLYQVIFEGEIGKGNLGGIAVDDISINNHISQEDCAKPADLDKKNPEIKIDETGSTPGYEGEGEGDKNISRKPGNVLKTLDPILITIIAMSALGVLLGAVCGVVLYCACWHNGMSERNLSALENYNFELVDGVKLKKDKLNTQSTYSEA
Procedure, shortened: (§1)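 Competition ELISA. Wells coated overnight at room temperature with recombinant chimeric NRP-1 or KDR in PBS, then blocked with 0.5% BSA/PBS for 1 h at 37 °C. Biotinylated VEGF-A165 (5 ng/mL, heparin-containing blocking buffer) incubated 2 h at room temperature with or without compound; unlabelled VEGF-A165 as positive control. Bound tracer detected with streptavidin-HRP, read at 450 nm. Three independent experiments, triplicates.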

[2] = target: T1, Neuropilin-1; assay: Inhibition of biotinylated VEGF-A165 binding to recombinant NRP1 (unknown origin) measured after 2 hrs by competition binding assay; procedure, shortened: as §1
[3] = target: T1, Neuropilin-1; assay: Binding affinity to NRP1 in HUVEC assessed as increase in AKT phosphorylation at 50 uM by Western blot analysis; type: cell-based
Procedure, shortened: (§2)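 HUVECs exposed to 50 µM compound; tuftsin as reference. Lysate protein (40 µg) resolved by SDS-PAGE and blotted to PVDF. Probed overnight at 4 °C for pAKT (Ser473), total AKT, pERK1/2 (Thr202/Tyr204) and total ERK1/2. ECL detection and densitometry. Phospho/total band ratio normalized to non-treated cells.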

[4] = target: T1, Neuropilin-1; assay: Binding affinity to NRP1 in HUVEC assessed as ratio of phosphorylated ERK to total ERK at 50 uM by Western blot analysis; type: cell-based; procedure, shortened: as §2

| SMILES | inhibition [1] | further results |
| --- | --- | --- |
| CC1(C)O[C@@H]2[C@H](O1)[C@@H](CN(CCNC(=N)N)C(=N)N)O[C@@H]2CC(=O)NCCc1c[nH]c2ccccc12 | 26% | – |
| CC1(C)O[C@@H]2[C@H](O1)[C@H](Cn1cc(CCNC(=N)N)nn1)O[C@@H]2CC(=O)NCCc1c[nH]c2ccccc12 | 5% | – |
| CC1(C)O[C@@H]2[C@H](O1)[C@H](CN(CCCNC(=N)N)C(=N)N)O[C@@H]2CC(=O)NCCc1c[nH]c2ccccc12 | 5% | – |
| CC1(C)O[C@@H]2[C@H](O1)[C@H](Cn1cc(CCCNC(=N)N)nn1)O[C@@H]2CC(=O)NCCc1c[nH]c2ccccc12 | 18% | – |
| CC1(C)O[C@@H]2[C@H](O1)[C@H](CN(CCCCCNC(=N)N)C(=N)N)O[C@@H]2CC(=O)NCCc1c[nH]c2ccccc12 | 52% | IC50 [2]: 120 µM |
| CC1(C)O[C@@H]2[C@H](O1)[C@H](CN(CCCCNC(=N)N)C(=N)N)O[C@@H]2CC(=O)NCCc1c[nH]c2ccccc12 | 39% | – |
| N=C(N)NCCc1cn(C[C@@H]2O[C@H](CC(=O)NCCc3c[nH]c4ccccc34)[C@H](O)[C@@H]2O)nn1 | 37% | – |
| N=C(N)NCCCc1cn(C[C@@H]2O[C@H](CC(=O)NCCc3c[nH]c4ccccc34)[C@H](O)[C@@H]2O)nn1 | 4% | – |
| C[C@@H](O)[C@H](N)C(=O)N[C@@H](CCCCN)C(=O)N1CCC[C@H]1C(=O)N[C@@H](CCCNC(=N)N)C(=O)O (H-TKPR-OH) | – | Activity [3]: Active; IC50 [2]: 25 µM; Ratio [4]: 0.88 |
